Screens from PubChem BioAssay.
A selection: hits, their analogues and other compounds. The true share with any hit is near 3%.
Beta2AR agonist: human beta-2 adrenergic receptor agonism by FAP; Am2.2-beta2AR cells, FAP receptor internalization, flow cytometry; response, % (no concentration beside the values); hit rate 0.43% among 340,000; AID 504454;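 active = response above a set limit, near 3 SD of response in nonfluorescent compounds, cut at about 42% in these data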
MC4R antagonist: antagonists of human melanocortin 4 receptor (MC4R). MC4R-expressing cells, MTII-stimulated cAMP, LANCE TR-FRET. inhibition, % at 6.5 µM. hit rate 0.48% among 360,000;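 active = inhibition above its plate's cutoff, the mean of tested wells on that plate plus 3 SD, cut at about 29% in these data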;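 also: 0% = Melanotan II alone and 100% = Melanotan II plus saturating MCL0020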
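Material: U2OS-MC4R stable cell line | Reagent: Melanotan II challenge after compound preincubation | Doses: One concentration, 6.5 µM nominal | Incubation: 30-min compound preincubation, 1-h Melanotan II challenge, 1-h detection, room temperature | Signal: TR-FRET cAMP assay | Replicates: One well per compound, no replicates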
ABHD5 PLIN5 PPI: ABHD5-PLIN5 protein interaction inhibition. inhibition, % at 4 µM. AID 602281. hit rate 0.78% among 360,000. Split G. princeps luciferase complementation, luminescence, 4 h. Q00G26+Q8WTS1;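 active = inhibition above the mean inhibition across every tested compound plus 3 SD, cut at about 22% in these data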;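 also: 0% = DMSO only wells and the 100% control is not disclosed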
Target sequence (Q00G26 whole entry, looked up): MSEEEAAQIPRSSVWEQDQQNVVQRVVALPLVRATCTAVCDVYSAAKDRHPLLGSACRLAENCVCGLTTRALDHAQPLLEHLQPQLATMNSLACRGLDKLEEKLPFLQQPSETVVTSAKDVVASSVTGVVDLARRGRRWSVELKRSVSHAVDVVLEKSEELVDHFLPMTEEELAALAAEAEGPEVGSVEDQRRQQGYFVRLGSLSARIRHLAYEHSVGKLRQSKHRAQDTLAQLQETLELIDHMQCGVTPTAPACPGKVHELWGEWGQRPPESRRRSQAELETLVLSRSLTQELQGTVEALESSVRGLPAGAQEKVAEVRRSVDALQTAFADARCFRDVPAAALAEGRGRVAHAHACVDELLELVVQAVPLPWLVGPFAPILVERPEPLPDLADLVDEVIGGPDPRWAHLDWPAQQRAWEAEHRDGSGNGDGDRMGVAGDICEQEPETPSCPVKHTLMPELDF
Target sequence (Q8WTS1 whole entry, looked up): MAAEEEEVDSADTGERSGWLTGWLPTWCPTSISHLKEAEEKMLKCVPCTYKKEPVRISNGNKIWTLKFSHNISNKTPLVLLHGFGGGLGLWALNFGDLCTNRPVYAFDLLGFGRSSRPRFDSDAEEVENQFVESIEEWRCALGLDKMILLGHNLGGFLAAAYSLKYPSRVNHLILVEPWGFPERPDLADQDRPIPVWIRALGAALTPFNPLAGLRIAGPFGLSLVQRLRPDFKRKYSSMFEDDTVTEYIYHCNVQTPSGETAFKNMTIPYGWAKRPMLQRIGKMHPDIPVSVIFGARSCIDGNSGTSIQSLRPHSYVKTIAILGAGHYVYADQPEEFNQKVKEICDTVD
PfG6PD inh: PfG6PD (Plasmodium falciparum) enzyme inhibition; PfGluPho enzyme, NADPH resazurin-diaphorase fluorescence; hit rate 0.78% among 350,000; inhibition, % at 20 µM;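 active = inhibition reaching at least a set limit at 20 µM in the primary screen, cut at about 59% in these data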;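 also: 0% = DMSO wells with substrate and 100% = DMSO wells lacking glucose-6-phosphate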
MC4R barr agon: agonists of human melanocortin 4 receptor (MC4R) beta-arrestin | hit rate 0.98% among 360,000 | activation, % at 8.9 µM | P32245 | AID 540308 | U2OS MC4R beta-arrestin complementation, luminescence; percent of melanotan II response, DMSO zero;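 active = activation above a per-plate cutoff, the mean activation of sample wells on that plate plus 3 SD, cut at about 8% in these data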
An asterisk follows results filed as active; x = not tested or not shown.

SMILES | Beta2AR agonist | MC4R antagonist | ABHD5 PLIN5 PPI | PfG6PD inh | MC4R barr agon
O=C1Nc2cc(C(=O)NCCN3CCCCCC3)ccc2S/C1=C\c1ccccc1 | 8.3 | -2.7 | 12.9 | 89.5* | 1.4
N=C(N)SCc1cn(-c2ccccc2)nc1-c1ccc(Br)cc1 | 21.2 | 1.3 | 12.0 | -5.5 | 16.6*
O=C(/C=C/c1ccccc1)NC(=S)Nc1ccccc1 | -5.8 | 5.1 | -12.3 | 8.8 | 1.0
CC(=O)c1ccc(NC(=O)CCn2c(=S)oc3ccccc32)cc1 | 6.1 | 1.7 | 2.0 | 3.0 | 0.9
COc1ccc(CCC(C)NCc2ccc(Cl)c(Cl)c2)cc1 (centres undefined) | 8.1 | -3.9 | -2.5 | 18.6 | 1.6
O=C(CSc1ccccn1)NC1CCCc2c1cnn2-c1ccccc1F (centres undefined) | x | 1.5 | 13.6 | -3.1 | -0.7
COc1cc(C(=O)Nc2nc3ccc(S(C)(=O)=O)cc3s2)cc(OC)c1C | 10.4 | 6.5 | 4.2 | 0.5 | 19.4*
CSc1nc2sc3c(c2c2nnnn12)CCCC3 | -4.4 | 1.5 | 4.1 | -5.9 | 8.3*
O=C(OCC(=O)N1CCCC1)c1cc(Cl)ccc1Cl | -2.8 | 1.0 | 13.8 | -13.1 | 2.3
Cc1ccc(S(=O)(=O)NCC(=O)Nc2cccnc2)cc1C | 0.9 | 6.1 | -1.9 | 7.5 | -2.4
COc1cc(C(=O)Nc2nc(-c3cc(C)ccc3C)c(C)s2)ccc1OCC(=O)Nc1ccc(F)cc1 | 6.0 | 6.8 | -5.4 | -4.0 | -1.8
Cc1ccc2cc(CCNS(=O)(=O)c3ccc(Br)cc3)c(=O)[nH]c2c1C | 54.9* | 3.8 | 3.8 | -23.2 | 0.9
COc1cc(C(=O)Nc2scc(-c3ccc(Br)cc3)c2C(=O)O)cc(OC)c1OC | 7.1 | 24.8 | -7.7 | 59.4* | 0.6
COc1ccccc1C(=O)NCCC(=O)Nc1ccncc1 | 1.1 | 3.2 | -3.0 | -5.5 | -0.7
COc1cc(-c2cnc3c(NC=O)cc(-c4ccccc4)cn23)cc(OC)c1OC | x | -53.5 | 0.7 | x | 5.4
CN1C(=O)C(Cl)(Cl)C(=O)c2ccccc21 | 0.3 | -1.4 | 88.1* | 44.1 | -1.4
COc1ccccc1OCc1ccc(C(=O)N2N=C(C(F)F)CC2(O)C(F)F)o1 (centres undefined) | -6.9 | -3.0 | 1.1 | -1.4 | 3.9
COc1ccc(N(C(=O)CCl)C(C(=O)NCCc2ccccc2)c2cccs2)cc1 (centres undefined) | 41.2 | 28.2 | 12.9 | -10.6 | 11.7*
Cc1cc(C)nc(N2CCCC(C(=O)Nc3cccc(Cl)c3)C2)n1 (centres undefined) | 0.2 | 19.8 | -3.3 | -7.4 | 8.4*
CSc1cnn(-c2ccccc2)c(=O)c1SC | 0.8 | 6.0 | 5.5 | 1.6 | -0.1
O=C(CNc1n[nH]c(=O)[nH]c1=O)N/N=C/c1ccccc1 | x | x | x | 13.8 | x
CCCN(CC1CC1)C(=S)NC(=O)c1ccccc1C | x | 7.9 | 0.8 | -6.1 | -2.0
FC(F)(F)c1cccc(Sc2cc(C(F)(F)F)nc(-c3ccccn3)n2)c1 | -21.4 | 12.1 | 3.4 | 3.5 | 9.1*
COC(=O)CN1C(=S)N(c2ccc(OC)cc2)C(=O)/C1=C/c1cccs1 | -3.0 | -1.9 | -5.8 | 5.3 | 0.8
CCCc1ccc(O)c(N=Cc2cc(Br)cc(OCC)c2O)c1 | 18.9 | 14.8 | -1.1 | 13.3 | 11.5*
SMILES | Beta2AR agonist | MC4R antagonist | ABHD5 PLIN5 PPI | PfG6PD inh | MC4R barr agon
Nc1ncc(Br)cc1N=Cc1ccccc1 | -3.9 | -1.4 | -17.6 | 88.6* | 2.2
O=C(Nc1ccc2c(c1)OCO2)c1ccc2c(c1)OCO2 | -6.7 | 14.8 | 0.2 | 12.8 | 1.2
O=C(Nc1ccc(Cl)c([N+](=O)[O-])c1)c1ccc(NCCCN2CCOCC2)c([N+](=O)[O-])c1 | 13.0 | 4.7 | -4.0 | -8.1 | 19.8*
CNc1nc2c(N)ncnc2n1[C@H]1O[C@@H](CO)[C@H](O)[C@@H]1O | 6.1 | 10.4 | 1.4 | -7.7 | 1.0
Cc1ccc(NC(=S)Nc2ccc3nc(-c4ccccn4)c(-c4ccccn4)nc3c2)cc1C | 10.5 | 3.7 | -19.4 | 96.7* | 0.6
COc1cccc(OC)c1-c1nn2c(-c3cc(-c4ccccc4)n[nH]3)nnc2s1 | 100.4* | -4.7 | -2.9 | 31.7 | 36.1*
COc1cc(/C=N/NC(=O)Cn2ccc(C(F)(F)F)n2)cc(OC)c1OC | -5.0 | -10.7 | -4.7 | 31.8 | -2.0
Cc1cc(C)c2c(=O)n(CC(=O)NCCCN3CCOCC3)sc2n1 | -2.7 | 21.1 | 50.0* | 70.3* | -0.5
CN(C(=O)c1cccc(NC(=O)Cc2ccc(NC(=O)C3CCCN(S(=O)(=O)c4cccc([N+](=O)[O-])c4)C3)cc2)c1)C1CCC1 (centres undefined) | 0.9 | 6.1 | 4.3 | 7.4 | -0.7
CC(=O)NC(Cc1ccc(F)cc1)C(=O)NC1CCN(C(=O)Nc2ccc(F)cc2)CC1 (centres undefined) | -18.2 | 2.1 | 0.7 | 10.5 | 0.1
CCOC(=O)N1CCN(C(=O)c2cccc(S(=O)(=O)Nc3ccc(Br)cc3)c2)CC1 | 1.3 | 16.2 | -11.2 | -30.8 | 1.1
Cc1ccc(-c2nnc(SCC(=O)Nc3ccc(S(=O)(=O)N4CCCCCC4)cc3)o2)cc1 | -5.9 | 4.9 | 2.2 | -10.8 | 9.3*
CCCC(C(=O)NC(C)(C)C)N(Cc1ccc(F)cc1)C(=O)c1snc(C(N)=O)c1N (centres undefined) | -9.9 | -0.4 | -7.3 | 8.7 | -0.2
Nc1nc2c(s1)CCc1c-2cnn1-c1ccccc1 | 25.5 | 12.3 | -29.7 | 98.4* | -2.1
Cc1cccn2cc(-c3ccc(NC(=O)Cc4ccccc4)cc3)nc12 | -10.3 | 3.5 | -0.9 | -3.5 | 9.3*
Nc1cccc2[nH]c(=O)c3ccccc3c12 | -4.5 | 1.3 | 0.4 | 15.2 | -1.7
Cn1c(=O)oc2cc(S(=O)(=O)Nc3ccc(F)cc3)ccc21 | -1.4 | -0.6 | -5.9 | -14.1 | -0.5
CCOc1ccc(S(=O)(=O)N2CCCCC2)cc1NC(=O)CN1C(=O)NC(C)(C2CC2)C1=O (centres undefined) | 1.3 | 6.3 | 6.9 | -3.1 | 2.0
O=C(COC(=O)/C=C/c1cccc(Cl)c1)NC1CCCC1 | -0.5 | 3.0 | 1.9 | -14.3 | 0.4
O=C(c1ccco1)N1CCN(C(=O)C2CC(=O)N(c3ccc(Cl)cc3)C2)CC1 (centres undefined) | 1.1 | 0.5 | -3.7 | -4.5 | -0.6
COc1ccc(CCn2c(C)cc(C(=O)CSc3nnnn3-c3ccccc3)c2C)cc1 | 8.6 | -18.9 | -2.2 | 4.3 | 8.7*
